Assay results from ChEMBL document CHEMBL1777695, “Design and synthesis of pironetin analogues with simplified structure and study of their interactions with microtubules” (Eur J Med Chem, 2011).
Activity calls are given as the source filed them. The rule behind the calls is not given here.

How the values were obtained:
A2780 [1] = experiment: Cytotoxicity against compound-sensitive human A2780 cells after 24 hrs by MTT assay; format: functional, cell-based; details: A2780, 24 h
In short: (§1)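 MTT proliferation assay in ovarian carcinoma A2780 and P-glycoprotein-overexpressing A2780AD cells, grown in RPMI 1640 with 10% FCS, glutamine, antibiotics and 0.25 units/mL bovine insulin. IC50 (50% inhibition of proliferation) is the mean ± standard error of two independent experiments in duplicate. Relative resistance is IC50 in A2780AD divided by IC50 in A2780.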

[2] = Cytotoxicity against compound-resistant human A2780AD cells after 24 hrs by MTT assay; format: functional, cell-based; details: A2780 ADR; in short: as §1
A2780 [3] = experiment: Resistance index, ratio of IC50 for human compound-resistant A2780AD cells to IC50 for human compound-sensitive A2780 cells
A549 [4] = experiment: Cell cycle arrest in human A549 cells assessed as minimum concentration required to induce accumulation at G2/M phase after 20 hrs by propidium iodide staining-based flow cytometry; format: functional
In short: (§2)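 A549 cells (RPMI 1640, 10% FCS, glutamine, antibiotics) exposed 20 h to ligand or vehicle. Cells fixed, RNase-treated and stained with propidium iodide. DNA content read by flow cytometry. The lowest concentration giving maximal G2/M arrest is reported.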

[5] = Inhibition of tubulin assembly assessed as concentration of tubulin required to produce assembly at 100 uM after 30 mins
In short: (§3)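 Purified tubulin (20 µM) incubated 30 min at 37 °C in GAB (3.4 M glycerol, 10 mM sodium phosphate, 1 mM EGTA, 1 mM GTP, pH 6.5) with 25 µM pironetin or docetaxel, 100 µM analogue, or DMSO vehicle. Critical concentration for assembly determined. Mean of five measurements ± SE.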

A549 [6] = experiment: Induction of apoptosis in human A549 cells after 20 hrs; format: functional, cell-based
A549 [7] = experiment: Induction of abberant mitosis in human A549 cells assessed as metaphase mitotic cells with DNA forming a ring surrounding mono-aster of microtubule at 200 uM after 4 hrs relative to control; format: functional, cell-based
In short: (§4)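 A549 cells grown overnight on coverslips, then treated 4 h with ligand (50 nM or 200 µM) or DMSO vehicle. Cells permeabilized with Triton X-100 and fixed in 3.7% formaldehyde. Microtubules stained with DM1A anti-α-tubulin antibody and DNA with Hoechst 33342. Spindle and microtubule morphology examined by epifluorescence microscopy.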

A549 [8] = experiment: Induction of abberant mitosis in human A549 cells assessed as metaphase mitotic cells with type III mitotic spindles at 200 uM after 4 hrs relative to control; format: functional, cell-based; in short: as §4
[9] = Displacement of pironetin from tubulin in cell-free system assessed as unbound pironetin concentration at 200 uM after 15 mins by HPLC method
In short: (§5)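 Tubulin (25 µM in GAB: 3.4 M glycerol, 10 mM sodium phosphate, 1 mM EGTA, 1 mM GTP, pH 6.5) preincubated 15 min at 37 °C with 200 µM analogue or DMSO. 30 µM pironetin then added for a further 15 min. Docetaxel (10 µM) added as internal standard. Unreacted pironetin extracted three times with CH2Cl2 and quantified by reverse-phase HPLC, UV at 230 nm. Mean of three measurements ± SE.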

[10] = Displacement of pironetin from tubulin in cell-free system assessed as bound pironetin concentration at 200 uM after 15 mins by HPLC method; in short: as §5
A549 [11] = experiment: Induction of microtubule cytoskeleton depolymerization in human A549 cells at 200 uM after 4 hrs by immunofluorescence assay; format: cell-based
A549 [12] = experiment: Induction of microtubule cytoskeleton depolymerization in human A549 cells at 50 nM after 4 hrs by immunofluorescence assay; format: cell-based; in short: as §4
[13] = Binding affinity to tubulin after 15 min; in short: as §5
[14] = Inhibition of tubulin assembly assessed as concentration of tubulin required to produce assembly at 25 uM after 30 mins; in short: as §3
A549 [15] = experiment: Induction of abberant mitosis in human A549 cells assessed as metaphase mitotic cells with DNA forming a ring surrounding mono-aster of microtubule at 50 nM after 4 hrs relative to control; format: functional, cell-based; in short: as §4
A549 [16] = experiment: Cell cycle arrest in human A549 cells assessed accumulation at G2/M phase at 50 nM after 20 hrs by propidium iodide staining-based flow cytometry; format: functional; in short: as §2
A549 [17] = experiment: Induction of abberant mitosis in human A549 cells assessed as metaphase mitotic cells with type III mitotic spindles at 50 nM after 4 hrs relative to control; format: functional, cell-based; in short: as §4

| SMILES | IC50 (A2780 [1]) [µM] | IC50 [2] [µM] | Ratio IC50 (A2780 [3]) | Activity (A549 [4]) [µM] | Activity [5] [µM] | Activity (A549 [6]) | Activity (A549 [7]) | Activity (A549 [8]) | Activity [9] [µM] | Activity [10] [µM] | Activity (A549 [11]) | Activity (A549 [12]) | Activity [13] [µM] | Activity [14] [µM] | Activity (A549 [15]) | Activity (A549 [16]) | Activity (A549 [17]) |
| --- | --- | --- | --- | --- | --- | --- | --- | --- | --- | --- | --- | --- | --- | --- | --- | --- | --- |
| CC(=O)O[C@H]1C(=O)[C@@]2(C)[C@H]([C@H](OC(=O)c3ccccc3)[C@]3(O)C[C@H](OC(=O)[C@H](O)[C@@H](NC(=O)c4ccccc4)c4ccccc4)C(C)=C1C3(C)C)[C@]1(OC(C)=O)CO[C@@H]1C[C@@H]2O [PACLITAXEL] | 0.00082 | 0.949 | 1157 | – | – | – | – | – | – | – | – | – | – | – | – | – | – |
| CCCCC[C@H](C[C@@H](O)C[C@H]1CC=CC(=O)O1)OC | 28.9 | 18.1 | 0.62 | 100 | 3.44 | inactive | – | – | – | – | – | – | – | – | – | – | – |
| CCCCC[C@H](CCC[C@@H]1CC=CC(=O)O1)OC | 14.4 | 20.5 | 1.42 | 50 | 3.79 | – | Active | Active | 15 | 10 | Active | – | – | – | – | – | – |
| CCCCC[C@H](C[C@H](O)C[C@H]1CC=CC(=O)O1)OC | 44 | 57.5 | 1.3 | 100 | 3.39 | inactive | – | – | 10 | 4 | – | – | – | – | – | – | – |
| CCCCC[C@@H](CCC[C@@H]1CC=CC(=O)O1)OC | 14.9 | 11.5 | 0.77 | 50 | 3.75 | inactive | – | – | 15 | 10 | – | – | – | – | – | – | – |
| CCCCC[C@@H](C[C@@H](O)C[C@@H]1CC=CC(=O)O1)OC | 49.4 | 46.3 | 0.93 | 200 | – | inactive | Active | Active | – | – | Active | – | – | – | – | – | – |
| CCCCC[C@H](C[C@@H](O)C[C@@H]1CC=CC(=O)O1)OC | 54.5 | 91.5 | 1.67 | 200 | – | inactive | – | – | – | – | – | – | – | – | – | – | – |
| CCCCC[C@@H](C[C@@H](O)C[C@H]1CC=CC(=O)O1)OC | 33.7 | 25.2 | 0.74 | 200 | – | inactive | – | – | – | – | – | – | – | – | – | – | – |
| C/C=C/C[C@H](C)[C@@H](OC)[C@@H](C)[C@H](O)C[C@H]1OC(=O)C=C[C@H]1CC [PIRONETIN] | 0.0029 | 0.003 | 1 | – | – | inactive | – | – | – | – | – | Active | 23.4 | > 15 | Active | Active | Active |
| CC(=O)O[C@@]12CO[C@@H]1C[C@H](O)[C@@]1(C)C(=O)[C@H](O)C3=C(C)[C@@H](OC(=O)[C@H](O)[C@@H](NC(=O)OC(C)(C)C)c4ccccc4)C[C@@](O)([C@@H](OC(=O)c4ccccc4)[C@H]21)C3(C)C | – | – | – | – | – | – | – | – | – | – | – | – | – | 0.4 | – | – | – |
| CCCCC[C@@H](C[C@H](O)C[C@@H]1CC=CC(=O)O1)OC | 35.4 | 26.3 | 0.74 | 100 | – | inactive | – | – | 10 | 4 | – | – | – | – | – | – | – |
| CCCCC[C@@H](C[C@H](O)C[C@H]1CC=CC(=O)O1)OC | 53.7 | 48 | 0.89 | 200 | – | inactive | – | – | – | – | – | – | – | – | – | – | – |
| CCCCC[C@@H](CCC[C@H]1CC=CC(=O)O1)OC | 20.6 | 9 | 0.45 | 50 | 3.73 | inactive | Active | Active | – | – | Active | – | – | – | – | – | – |
| CCCCC[C@H](CCC[C@H]1CC=CC(=O)O1)OC | 17.1 | 12.2 | 0.7 | 50 | 3.85 | – | Active | Active | 15 | 10 | Active | – | – | – | – | – | – |
| CCCCC[C@H](C[C@H](O)C[C@@H]1CC=CC(=O)O1)OC | 22.9 | 30 | 1.3 | 100 | – | inactive | – | – | 10 | 4 | – | – | – | – | – | – | – |
